The source of these data is the RNAGym collection of RNA variant scans (doi:10.1126/science.aae0568).

Sequences and labels used below:
B1: tRNA (parent)
chain: GUUCCGUUGGCGUAAUGGUAACGCGUCUCCCUCCUAAGGAGAAGACUGCGGGUUCGAGUCCCGUACGGAACG

This sample holds only a part of the variants without activity.

Variants of B1 are the subject of the data set. Nature of the data set: yeast fitness relative to wild type (ratio to wild type); higher = fitter; tRNA-Arg(CCU), competitive growth, 37 C, YPD. Summed up:
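The tRNA-Arg(CCU) gene variants were made by chemical synthesis with a 3% per-site mutation rate at 69 sites and inserted at the native genomic locus of Saccharomyces cerevisiae. After pooling, the strains were competed in YPD at 37°C for 24 hours in six parallel replicates. Gene amplicons from the start population and each end population were read by 100-nucleotide paired-end sequencing, and Darwinian fitness relative to wild type was taken from genotype frequency changes. Genotypes needed ≥ 100 starting reads, and estimates < 0.5 were set to 0.5.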
Regarding U13C C46G C62G, the yeast fitness is no more than 0.5.

Consider U7A A42G C46G A65C, for which the yeast fitness amounted to 0.66.

For C5G U13A C22G C29G A40U C62U, the yeast fitness was no more than 0.5.

Consider A15U G52C G68A, for which the yeast fitness is no more than 0.5.

C24G A36G A65U: the yeast fitness was found to be 0.554.

Turning to C4A C5U U19A C55U, the yeast fitness was found to be 0.539.

In the case of C11G C22U C30A, the yeast fitness is no more than 0.5.

For the variant A14G A21U G41C, the yeast fitness is no more than 0.5.

Regarding A20C G68C, the yeast fitness turned out to be 0.689.

On to C22G A45G, for which the yeast fitness worked out at 0.867.

For C5G A21C A69C, the yeast fitness was no more than 0.5.

Turning to U19A U59C C61A U64C, the yeast fitness was no more than 0.5.

Regarding A45U A65G, the yeast fitness was determined as 0.947.

In the case of U19A A42U, the yeast fitness was 0.949.

Regarding C11U A36G U53C, the yeast fitness came out at 0.538.

As for C30G C31G A65U C66G, the yeast fitness is no more than 0.5.

On to U59A C61G, for which the yeast fitness was 0.62.

Regarding A21C C30G C55G A70G, the yeast fitness worked out at 0.532.

Consider C4G C29A C33G A45C G67C, for which the yeast fitness is no more than 0.5.

U13C A37G C60A A65U: the yeast fitness is no more than 0.5.

As to G9A A20G, the yeast fitness is 1.05.

U2A G18A C22A C24G A43G C49G: the yeast fitness is 0.634.

For C30U A42C G67C A69U, the yeast fitness is no more than 0.5.

With U2C U19C A69C, the yeast fitness turned out to be 0.708.

As to U13C G38A A70U, the yeast fitness was found to be 0.525.

On to C4G G6C U8G G17A G23A C46G C60A, for which the yeast fitness worked out at 0.567.

As for C27U C29U C49U, the yeast fitness was 0.71.

As for U3C U8C G9A A69U, the yeast fitness amounted to 0.564.

With A21U C62U, the yeast fitness is 0.716.

Regarding U8A A15U C27G A36G G38U, the yeast fitness is no more than 0.5.

As to A21U C30A A69U, the yeast fitness worked out at 0.815.

For A15U U32G G44A G52A C61U A69C, the yeast fitness is no more than 0.5.

Regarding C34U G56A G67A, the yeast fitness is no more than 0.5.

With A21U C27G C30A G67A, the yeast fitness was no more than 0.5.

For C24U G56C A57G, the yeast fitness is no more than 0.5.

Take C11U A14U C24G C55U: the yeast fitness is no more than 0.5.

For the variant C11U G41C G68A A69C, the yeast fitness is no more than 0.5.

As to U19C C31A C66U, the yeast fitness stood at 0.555.

In the case of G10C C11U C27G A42G C55U, the yeast fitness is 0.785.

Consider C22U G25A A36G G51A C66U, for which the yeast fitness is no more than 0.5.

Take U2G A21G A57C: the yeast fitness was no more than 0.5.

As to U3C U19C A40G C46A, the yeast fitness was 0.74.

Consider C24G C34G G52A, for which the yeast fitness is 0.602.

C5G C46U G51A U54G: the yeast fitness turned out to be 0.571.

Take G6C U64G: the yeast fitness was 0.63.

Turning to C11G G17U A21U A42U, the yeast fitness was no more than 0.5.

Take A20U C46G: the yeast fitness stood at 1.07.

For the variant C27G A37C, the yeast fitness turned out to be 0.911.

Regarding G17A C22U A37C C55U, the yeast fitness was no more than 0.5.

With G12A G38A G56C C62A A65C, the yeast fitness is no more than 0.5.

Regarding U16C U26C C33U G63C, the yeast fitness was no more than 0.5.

With C27A C29U, the yeast fitness is 0.766.

With C11U C22A C29G C33U G56C, the yeast fitness is no more than 0.5.

Regarding C11G C22U C24G C30G, the yeast fitness is no more than 0.5.

Consider G10C A14G C24A A70U, for which the yeast fitness was no more than 0.5.

C22G U53G: the yeast fitness is 0.503.

Take G18A G25C: the yeast fitness stood at 0.746.

As for A43G G51A C61U C62G, the yeast fitness is no more than 0.5.

For the variant C5G A37G C46G C61A, the yeast fitness is no more than 0.5.

In the case of C5A C34G A37G, the yeast fitness was no more than 0.5.

As to C4G U7A G9A C11U C55U, the yeast fitness was no more than 0.5.

U13G C22U A70C: the yeast fitness is 0.748.

With C4G U8C C24G A42C C61G, the yeast fitness was no more than 0.5.

Consider A20G A69G, for which the yeast fitness was 1.04.

Turning to G9C U32A C55U A57U C62A, the yeast fitness is no more than 0.5.

A15U A65U A70C: the yeast fitness was no more than 0.5.

Take G18C C27A C55U G63C: the yeast fitness was no more than 0.5.

Take A37C G41A C49U C60G: the yeast fitness was no more than 0.5.

With G17A C24U C30U C46A, the yeast fitness was no more than 0.5.

Regarding G6C G17A A40U, the yeast fitness was no more than 0.5.

As for U7C G9A G23C A45C, the yeast fitness was no more than 0.5.

Take C4G C11G G52A C55U C61A: the yeast fitness was no more than 0.5.

U3A C27A: the yeast fitness stood at 0.86.

Take A37U A45C: the yeast fitness was found to be 0.64.

With C27G C46G A65G, the yeast fitness was determined as 0.631.

For C31G U32A U53G, the yeast fitness was 0.646.

As to U3A G52A C60A A69G, the yeast fitness is no more than 0.5.

As for C4G C11G C55U U59C C61A, the yeast fitness was no more than 0.5.

For G10A A14U C31A U35G C46A A65U, the yeast fitness was no more than 0.5.

For the variant G10C C22G C30U C55U, the yeast fitness was no more than 0.5.

For the variant C5A C46U C55U, the yeast fitness was 0.763.

In the case of G12A A37C C61U, the yeast fitness is no more than 0.5.

For the variant C4U U16A A20U U28C U35C G39C A42C G48A, the yeast fitness was no more than 0.5.

As to U3C C4U C24G C49U C60U C61A, the yeast fitness is no more than 0.5.

In the case of G6C A14U G18C C49U, the yeast fitness was no more than 0.5.

On to U26C U28C C34G U59A A65U, for which the yeast fitness is no more than 0.5.

Take U2A C24G A43U C46U A57G: the yeast fitness was no more than 0.5.

Consider U2A C22U, for which the yeast fitness was found to be 0.796.

As for A14U U26G C33A A40U A69U, the yeast fitness was no more than 0.5.

Turning to U19A U28C G39C, the yeast fitness was no more than 0.5.

Consider G10A U16C A36G G48C, for which the yeast fitness is no more than 0.5.

Consider C5G C27U A43U, for which the yeast fitness came to 0.54.

Consider C31G A45G A65G, for which the yeast fitness came to 0.628.

For C46A G63U, the yeast fitness turned out to be 0.764.

For the variant U13A C27G A42U A69U, the yeast fitness was determined as 0.687.

Consider A36U G52A C60G, for which the yeast fitness is no more than 0.5.

U13A G17A: the yeast fitness was found to be 0.764.

Regarding U2C C29U C62U A70U, the yeast fitness was no more than 0.5.

In the case of C11U G17A C49U, the yeast fitness came to 0.596.

As for G23A G68C, the yeast fitness was 0.746.

As for A20C G23C C34A G67A, the yeast fitness was no more than 0.5.

Consider C24G C55U G68C, for which the yeast fitness is no more than 0.5.

For the variant U8G U16A G18C C22G, the yeast fitness was no more than 0.5.

As to C5U G6C A20U A45U, the yeast fitness is no more than 0.5.

As for A45C G50C G51C C55U G67C, the yeast fitness was no more than 0.5.

For the variant U19A C27G C31U C62U, the yeast fitness was no more than 0.5.

On to G9A G12C A14C G23A G50C, for which the yeast fitness worked out at 0.56.

C11G C27U A37U C49U: the yeast fitness was no more than 0.5.

Regarding C4A G52C A57C G63C, the yeast fitness stood at 0.56.

For U3A C4A A20C C29A, the yeast fitness is no more than 0.5.

Consider U3C A14G C34G A43C, for which the yeast fitness is no more than 0.5.

On to A42C A43C A65G, for which the yeast fitness came to 1.09.

Turning to U16A A20G C62A, the yeast fitness was 0.546.

As for G44U C49G, the yeast fitness turned out to be 0.654.

For G39A A42C C61U, the yeast fitness came to 0.542.

Take C4U U7A C62G: the yeast fitness is no more than 0.5.

A57C A65C: the yeast fitness worked out at 0.594.

Take C24A A45G C66U: the yeast fitness was no more than 0.5.

For the variant G38A U64A, the yeast fitness amounted to 0.765.

Consider A14C C61U, for which the yeast fitness came out at 0.626.

On to G12A C22A A57C U64A, for which the yeast fitness is no more than 0.5.

For U16A C34U A36G A40C G44C, the yeast fitness was no more than 0.5.

C24G C30A A69C: the yeast fitness stood at 0.547.

Take A20G A42C C61U: the yeast fitness came out at 0.573.

As for A37G C62G, the yeast fitness stood at 0.676.

Turning to C34G A43C G50C, the yeast fitness is no more than 0.5.

Consider C11U U28C A40C G50C, for which the yeast fitness is no more than 0.5.

With A65U A69U, the yeast fitness is 0.967.

For U7A G41C U54A C62U A70U, the yeast fitness was no more than 0.5.

As to G25A G41A A43U, the yeast fitness is no more than 0.5.

In the case of C4A C5U G52C C61G, the yeast fitness was no more than 0.5.

For G6A U7G C22G G50A, the yeast fitness is no more than 0.5.

For G17A C31G G38C G63C, the yeast fitness was no more than 0.5.

Turning to G10A C31A G38C G44A A65G, the yeast fitness was no more than 0.5.

With C30A U47C C66U A70U, the yeast fitness was no more than 0.5.

In the case of C24G U28A C31A, the yeast fitness is no more than 0.5.

Consider U8C A45C A69U, for which the yeast fitness worked out at 0.765.

On to C11A A20G, for which the yeast fitness was found to be 0.556.

For G23A C30U A37C U54C, the yeast fitness was no more than 0.5.

For the variant G23A C30U C55A, the yeast fitness came to 0.573.

As for U3C C27G, the yeast fitness is 0.714.

For the variant G39C C60G, the yeast fitness was 0.619.

As to G9C A15G C49A A69U, the yeast fitness is no more than 0.5.

As to G6C A20G A45U, the yeast fitness worked out at 0.507.

Take U16G A70C: the yeast fitness came to 0.911.

On to A15C A37C, for which the yeast fitness amounted to 0.639.

C11G G56C G67U: the yeast fitness is no more than 0.5.

Consider C24G A36U U64C, for which the yeast fitness was 0.52.

In the case of C11A A15U C30A A42C, the yeast fitness was no more than 0.5.

On to G10C C31A A65C A69C, for which the yeast fitness is no more than 0.5.

Turning to C31G C33A G48C, the yeast fitness is no more than 0.5.

With A36G A42C A69U, the yeast fitness turned out to be 0.744.

On to A36G A57U, for which the yeast fitness stood at 0.859.

As to U3A A42G C66U, the yeast fitness was determined as 0.595.

Take C5G U16A A21C A57C: the yeast fitness was determined as 0.624.

As to C24U C49U A65U, the yeast fitness is 0.577.

Regarding G10C C34G A42U A70C, the yeast fitness was no more than 0.5.

Turning to A15G A69U, the yeast fitness came out at 1.04.

Turning to C31U A37U, the yeast fitness was determined as 0.744.

For A14U U28C A70C, the yeast fitness was no more than 0.5.

C31U U64G: the yeast fitness is 0.775.

Turning to C4U C34A, the yeast fitness was found to be 0.846.

Consider A36C C55G, for which the yeast fitness worked out at 0.556.

Turning to A40G A70U, the yeast fitness is 0.891.

As to G41C U47A, the yeast fitness came to 0.654.

Consider G10A C34A U35A U54C, for which the yeast fitness is 0.522.

As to C27U U28A U32A C34U A36C G48A C60U, the yeast fitness was no more than 0.5.
